Laboratory results taken from ChEMBL document CHEMBL1125680, “Quinazolinone cholecystokinin-B receptor ligands” (J Med Chem, 1991).

Legend:
[1] = molecular target: T1, Gastrin/cholecystokinin type B receptor (Mus musculus) (UniProt P56481); assay: Inhibition of [125I]-labeled CCK-8 sulfate binding to cholecystokinin type B receptor in mouse brain membranes; type: cell membranes; conditions: Membrane, concentration not given here
T1 sequence (whole entry): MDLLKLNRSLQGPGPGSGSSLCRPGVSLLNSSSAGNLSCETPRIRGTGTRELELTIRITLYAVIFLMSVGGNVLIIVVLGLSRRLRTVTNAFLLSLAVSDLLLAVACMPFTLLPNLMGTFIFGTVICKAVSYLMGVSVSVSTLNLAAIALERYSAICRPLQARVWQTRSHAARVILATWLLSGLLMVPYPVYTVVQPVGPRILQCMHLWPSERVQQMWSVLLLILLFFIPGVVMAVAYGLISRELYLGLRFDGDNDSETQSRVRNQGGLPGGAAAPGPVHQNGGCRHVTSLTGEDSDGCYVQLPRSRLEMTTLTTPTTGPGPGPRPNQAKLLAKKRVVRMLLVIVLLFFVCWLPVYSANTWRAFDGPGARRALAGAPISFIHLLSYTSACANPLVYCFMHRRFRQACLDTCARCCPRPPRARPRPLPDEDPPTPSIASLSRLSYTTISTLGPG
How it was run: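 Mouse brain membranes as the CCK-B receptor source, with 125I-labelled CCK-8 sulfate as the radioligand, following the Chang and Lotti method.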

[2] = molecular target: T2, Cholecystokinin receptor type A (Rattus norvegicus) (UniProt P30551); assay: Inhibition of [3H]-labeled L-364,718 binding to Cholecystokinin type A receptor in rat pancreas; conditions: concentration not given here
T2 sequence (whole entry): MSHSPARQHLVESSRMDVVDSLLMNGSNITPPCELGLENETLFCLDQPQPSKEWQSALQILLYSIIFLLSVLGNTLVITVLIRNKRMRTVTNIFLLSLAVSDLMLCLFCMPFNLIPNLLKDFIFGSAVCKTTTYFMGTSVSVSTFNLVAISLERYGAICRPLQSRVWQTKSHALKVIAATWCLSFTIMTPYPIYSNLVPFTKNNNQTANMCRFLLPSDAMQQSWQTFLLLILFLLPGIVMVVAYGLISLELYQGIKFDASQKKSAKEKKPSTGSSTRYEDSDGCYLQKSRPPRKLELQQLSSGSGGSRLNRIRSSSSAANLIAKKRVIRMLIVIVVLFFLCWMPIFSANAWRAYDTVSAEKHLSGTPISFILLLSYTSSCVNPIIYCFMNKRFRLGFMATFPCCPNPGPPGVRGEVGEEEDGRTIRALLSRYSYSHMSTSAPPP

[3] = molecular target: T3, Gastrin/cholecystokinin type B receptor (Mus musculus, UniProt P56481); assay: Inhibition of [125I]CCK-8 sulfate binding to cholecystokinin type B receptor in mouse brain membranes.; type: cell membranes
T3 sequence (P56481 whole entry): T1 sequence (whole entry)

Row | SMILES | inhibition [2] [%] | IC50 [3] [µM] | inhibition [1] [%]
1 | O=c1c2ccccc2nc(CCc2c[nH]c3ccccc23)n1-c1ccccc1F |  |  | 75
2 | O=c1c2ccccc2nc(CCc2c[nH]c3ccccc23)n1-c1ccccc1Cl |  |  | 44
3 | CC(C)Oc1cccc(-n2c(CCc3c[nH]c4ccc(Br)cc34)nc3ccccc3c2=O)c1 | -6 |  | 
4 | O=c1c2ccccc2nc(CCc2c[nH]c3ccc(Br)cc23)n1-c1cccc(OC2CCCC2)c1 |  | 0.067 | 
5 | CCCOc1cccc(-n2c(CCc3c[nH]c4ccc(Br)cc34)nc3ccccc3c2=O)c1 |  | 0.058 | 
6 | COc1ccccc1-n1c(CCc2c[nH]c3ccccc23)nc2ccccc2c1=O |  |  | 74
7 | O=c1c2ccccc2nc(CCc2c[nH]c3ccccc23)n1-c1ccccc1C(F)(F)F |  |  | 35

Continued, in another order:

Row | inhibition [2] [%] | IC50 [3] [µM] | SMILES | inhibition [1] [%]
8 | 5 |  | COc1cccc(-n2c(CCc3c[nH]c4ccc(Br)cc34)nc3ccccc3c2=O)c1 | 
9 | -5 |  | CCc1cccc(-n2c(CCc3c[nH]c4ccc(Br)cc34)nc3ccccc3c2=O)c1 | 
10 | 6 | 0.48 | O=c1c2ccccc2nc(CCc2c[nH]c3ccccc23)n1-c1cccc(C(F)(F)F)c1 | 
